# Shown are actives, neighbours in structure and some others; about 1.5% of the full set was active somewhere.
# GASC-1 inh – inhibitors of GASC-1 histone demethylase, primary screen, biochemical, fluorescence, DELFIA europium | GST-JMJD2C(1-420) H3K9me3 demethylation | Lysine-specific demethylase 4C (Homo sapiens), Q9H3R0 | inhibition, % at 2.35 µM | actives 0.069% (n = 330,000);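 active = more than half of a compound's replicate wells show inhibition beyond 50%, single wells judged on their own value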;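 also: signal counts dimethyl H3K9 product captured on neutravidin plate; 0% = median of DMSO wells and 100% = 0.3 times that DMSO median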
# Jurkat NFkB inh – inhibitors of induced NF-kB luciferase reporter, primary screen, TCR NF-kB activation inhibitor project, cell-based, luminescence, uHTS | Jurkat, PMA/ionomycin-induced NF-kB luciferase reporter | inhibition, % at 4 µM | actives 0.53% (n = 330,000); in the data active = inhibition above about 50%
# NR2E3 ag-1 – inhibitors of NR2E3-RetCOR corepressor binding, primary screen, NR2E3 agonist project, biochemical, TR-FRET, GST-NR2E3, biotin-RetCOR; Photoreceptor-specific nuclear receptor (Homo sapiens), Q9Y5X4; actives 0.12% (n = 320,000); inhibition of corepressor binding, % at 4.78 µM; 1536-well; AID 2300, 2010;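 active = percent inhibition above the cutoff of mean plus 3 SD of all tested compounds, set per screening campaign, cut at about 20% in these data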;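 also: 0% = DMSO wells and 100% = biotin wells as full block of FRET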
# Target sequence (Q9Y5X4 whole entry, looked up): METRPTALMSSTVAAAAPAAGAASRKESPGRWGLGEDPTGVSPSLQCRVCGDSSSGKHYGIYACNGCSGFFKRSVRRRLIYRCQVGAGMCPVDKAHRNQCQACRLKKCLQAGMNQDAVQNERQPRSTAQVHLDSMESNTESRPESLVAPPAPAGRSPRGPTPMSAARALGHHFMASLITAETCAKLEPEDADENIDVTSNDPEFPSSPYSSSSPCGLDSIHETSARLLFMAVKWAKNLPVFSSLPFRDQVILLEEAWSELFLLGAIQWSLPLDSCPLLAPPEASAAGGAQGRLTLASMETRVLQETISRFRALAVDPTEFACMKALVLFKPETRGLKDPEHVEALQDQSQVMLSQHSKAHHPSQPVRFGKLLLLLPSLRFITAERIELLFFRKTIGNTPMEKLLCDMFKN
#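 System: GST-tagged NR2E3 plus biotinylated RetCOR corepressor; Buffer or medium: pH 7.5 Tris-based buffer; Probe or stimulus: RetCOR corepressor, biotinylated, 7 nM; Doses: compound at 4.8 µM, single dose; Schedule: 5 h incubation at 4 °C; Technique: time-resolved FRET; Evaluation: percent inhibition of TR-FRET ratio; Replication: one well per compound, singlicate testing.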
# 697 NFkB inh – inhibitors of PMA/ionomycin-induced NF-kB reporter, 697 cells, primary screen, B-cell NF-kB inhibitor project, cell-based, luminescence, uHTS. 697 B-cell NF-kB luciferase reporter, 16 h. inhibition, % at 4 µM. actives 0.33% (n = 330,000); in the data active = inhibition above about 35%
# NR2E3 ag-2 – NR2E3 agonists in two-hybrid cells, primary screen, cell-based, luminescence, CHO-S, Gal4-NCOR/VP16-NR2E3; luciferase; inhibition of corepressor binding, % at 3.98 µM; actives 0.35% (n = 360,000); Photoreceptor-specific nuclear receptor (Homo sapiens), Q9Y5X4;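 active = inhibition above the mean of all tested compounds plus 3 SD, cut at about 70% in these data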;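 also: 0% = DMSO with NR2E3 transfected cells and 100% = cells lacking NR2E3 construct; higher means lower luciferase signal from less NR2E3 corepressor binding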
# GalR3 antag – GalR3 antagonists in HEK293 cells, primary screen, cell-based, fluorescence readout. actives 0.44% (n = 360,000). AID 651719, 2012. HEK293 GalR3-CNG cAMP membrane potential fluorescence; galR3 body fused to GalR1 C-terminus. Galanin receptor type 3 (Homo sapiens), O60755. inhibition, % at 3 µM;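 active = inhibition above the screen-wide average plus 3 SD, cut at about 13% in these data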;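 also: forskolin and galanin both at EC90 stimulate the cells; cAMP rise reported by CNG channel membrane potential dye signal; 0% = forskolin plus galanin with DMSO and 100% = forskolin alone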
# NR2E3 ag confirm – NR2E3 agonist confirmation in cells, cell-based, luminescence, CHO-S two-hybrid; shares compounds with NR2E3 ag-2; CHO-S mammalian two-hybrid NR2E3-NCOR, luciferase luminescence; inhibition, % at 3.98 µM; actives 51% (n = 2,300); AID 624378, 2012;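 active = average inhibition above a cutoff equal to the mean inhibition of all tested compounds plus one SD, cut at about 70% in these data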;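 also: 0% = DMSO in NR2E3 cells and 100% = DMSO in cells lacking NR2E3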
# GAL4-VP16 luc – GAL4-VP16 reporter modulators, confirmation, counter-screen for NR2E3 agonist project, cell-based, luminescence, CHO-S, high throughput | shares compounds with NR2E3 ag-2 | inhibition, % at 3.98 µM | CHO-S GAL4-VP16 luciferase reporter | actives 29% (n = 2,300);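 active = mean inhibition above a cutoff equal to the average over all tested compounds plus one standard deviation, cut at about 70% in these data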;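 also: luciferase from a UAS reporter driven by GAL4-VP16 transactivation; 0% = DMSO with VP16-transfected cells and 100% = DMSO with cells lacking VP16; higher means less reporter light so more repression of VP16 activity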
# An asterisk follows results filed as active; i = inactive; . = not tested or not shown.
SMILES,GASC-1 inh,Jurkat NFkB inh,NR2E3 ag-1,697 NFkB inh,NR2E3 ag-2,GalR3 antag,NR2E3 ag confirm,GAL4-VP16 luc
O=C(C1CC1)N1CCc2cc(Br)cc(S(=O)(=O)NCC3COc4ccccc4O3)c21 (configuration not stated),2,-11,0,11,-20,-4,.,.
CC(=NNC(=S)SCc1ccccc1)c1ccccn1,.,.,.,.,65,2,11,29
COc1ccc(-c2cc3ccc(OCC(C)=O)cc3oc2=O)cc1OC,-12,-71,1,-52,-56,1,.,.
C[C@H]1CN([C@@H](C)CO)C(=O)c2cc(NC(=O)NC3CCCCC3)ccc2O[C@H]1CN(C)C(=O)Nc1ccc(C(F)(F)F)cc1,-1,6,.,5,31,-3,.,.
CCOc1ccc(C(=O)Nc2cnn(Cc3ccc(Cl)c(Cl)c3)c2)cc1,i,6,-3,-10,66,-8,70,19
CCOc1ccc(S(=O)(=O)Nc2ccc3c(c2)n(C)c(=O)n3C)cc1,7,25,3,0,74*,-10,62,59
O=C(CN1C(=O)NC2(CCCCC2)C1=O)Nc1cc(C(F)(F)F)ccc1N1CCCCC1,4,2,1,12,-17,-2,.,.
COc1cc(NC(=O)COC(=O)CCc2cc(OC)c(OC)c(OC)c2)cc(OC)c1,4,7,-1,6,9,-2,.,.
COc1ccc(OC)c(NC(=O)CCNS(=O)(=O)c2ccc3c(c2)CC(C)N3C(C)=O)c1 (configuration not stated),.,.,.,.,-4,-4,.,.
COc1ccc(C2CC(=O)C(c3cccc(Cl)c3)=CN2Cc2ccccc2)cc1 (configuration not stated),.,.,.,.,.,-9,.,.
CN(Cc1ccc(OC(F)F)cc1)C(=O)c1cccc(S(=O)(=O)N2CCN(c3ccccc3)CC2)c1,.,.,.,.,83*,-6,85*,67
Cc1ccc(NC(=O)CCN2CC(C)OC(C)C2)cc1 (configuration not stated),-10,2,0,-2,-23,-2,.,.
Cc1ccc([C@@H]2CC=C(C(=O)O)[C@H](c3ccc(Br)cc3)N2S(=O)(=O)c2ccccc2C)cc1,.,9,.,17,64,-5,16,3
CCCCOc1ccc(CONS(=O)(=O)c2ccc(NC(C)=O)cc2)cc1Cl,-5,1,-5,8,50,0,81*,54
CC(=O)Nc1ccc(C(=O)OCC(=O)NCc2ccc(Cl)cc2)cc1,19,7,-2,-1,.,.,.,.
COc1ccc(N2CCN(c3ncnc4c3[nH]c3ccccc34)CC2)cc1,-8,30,-1,11,77*,-5,95*,81*
On1ccccc1=S,0,.,4,.,101*,-1,-97,4
CCc1ccc(NC(=O)C2CCN(S(=O)(=O)c3ccc4c(c3)NC(=O)C(C)S4)CC2)cc1 (configuration not stated),-5,26,0,9,12,-9,.,.
CCc1nnc(NC(=O)c2ccc(S(=O)(=O)N(CC(C)C)CC(C)C)cc2)o1,.,5,-1,-85,103*,1,99*,39
O=C(Nc1ccc(F)cc1)Nc1cc(OCC(F)(F)F)cc(OCC(F)(F)F)c1,-11,26,-2,-1,49,-5,98*,85*
O=C(CCCN1C(=O)C(=Cc2ccc3c(c2)OCO3)SC1=S)Nc1ccc(C(=O)O)c(O)c1,.,.,.,.,50,-6,8,66
CN(C)C(=S)N=c1ssc(=S)n1Cc1ccccc1,.,.,.,.,90*,-2,-24,-56
Cc1cn([C@H]2C[C@H](O)[C@@H](/C=C/C(=O)NCCC(C)C)O2)c(=O)[nH]c1=O,.,.,.,.,-2,-4,.,.
O=[N+]([O-])c1ccc(NS(=O)(=O)c2ccc(Cl)c(Cl)c2)cc1,.,.,.,.,101*,-5,99*,91*
COc1ccc(/C=C/S(=O)(=O)NCc2ccccc2)cc1OC,0,-11,0,6,10,-5,.,.
SMILES,GASC-1 inh,Jurkat NFkB inh,NR2E3 ag-1,697 NFkB inh,NR2E3 ag-2,GalR3 antag,NR2E3 ag confirm,GAL4-VP16 luc
O=C(c1cc(S(=O)(=O)N2CCN(c3ccccc3)CC2)ccc1Cl)N1CCCCCCC1,147,17,3,-2,67,-4,79*,48
CCCCOc1ccc(S(=O)(=O)Nc2cccnc2)cc1,-9,-8,3,-22,94*,-14,90*,74*
Cc1ccc2nc(-c3ccccc3)cn2c1,-10,46,5,-7,-14,-5,.,.
Cc1sc2ncnc(NCC(O)c3ccc([N+](=O)[O-])cc3)c2c1C (configuration not stated),-8,47,7,9,105*,-5,95*,76*
CN(CCc1ccccc1)C(=O)c1ccc(NC(=O)Cc2ccc([N+](=O)[O-])cc2)cc1,-1,1,.,16,17,-5,.,.
Cc1csc(=NC(=O)c2ccccc2)n1C,4,-56,1,-58,-129,-5,.,.
COC(=O)c1c(C)oc2ccc(N(C(=O)c3ccncc3)S(=O)(=O)c3ccc(C)cc3C)cc12,-2,33,-2,-1,91*,-14,93*,62
O=C(c1cncc(Br)c1)N1CCCc2ccccc21,5,3,-2,1,74*,0,-3,11
COCCN(C(=O)COC(=O)/C=C/c1ccc(OC)c(OC)c1)c1c(N)n(Cc2ccccc2)c(=O)[nH]c1=O,0,12,1,4,-2,-3,.,.
Nc1cc(S(=O)(=O)c2ccc(N3CCCCC3)c(N)c2)ccc1N1CCCCC1,.,.,.,.,94*,-9,95*,84*
CN(CC(=O)Nc1ccccc1Cl)C(=O)c1cccc(S(=O)(=O)N2CCN(c3ccc(F)cc3)CC2)c1,-9,12,-2,-29,94*,-7,73*,50
CCCCn1nnnc1C(c1cc2ccccc2o1)N1CCN(c2ncccc2C#N)CC1 (configuration not stated),.,.,.,.,-25,-5,.,.
Cc1ccc(Nc2cc(C)nc(NCc3ccccc3)n2)cc1,0,27,3,-17,12,-10,.,.
Cc1cc(Cn2nnc3ccccc32)c(O)c(C(C)(C)C)c1,1,3,2,-13,80*,1,19,35
CC1(C(=O)Nc2ccc3c(c2)OCCO3)CCN1C(=O)Cc1ccc(-c2ccccc2)cc1 (configuration not stated),.,.,.,.,57,-8,56,45
